Source: PubChem
This is a sample that favours compounds with a hit; in the whole collection about 2.9% have one here.
DENV2 CPE: protects cells from dengue virus 2 cytopathic effect. DENV2-infected cells, cytopathic effect rescue, plate reader. CPE inhibition, % at 9.99 µM. AID 651640. actives 1.7% (n = 350,000); in the data active = CPE inhibition above about 20%, passing the limit was not always enough; tested in BHK-21 cells;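 note: 0% = median of neutral control wells and 100% = median of positive control wells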
CAL PDZ FP-1: inhibitors of human CAL PDZ peptide binding | Q9HD26 | purified CAL PDZ, TMR-peptide fluorescence polarization, 1 h | inhibition, % at 20 µM | actives 0.02% (n = 330,000) | AID 504414;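 active = highest replicate inhibition of at least 40%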;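 note: plate controls were DMSO neutral control wells for no effect and unlabeled competitor peptide control wells for full effect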
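System: purified tagged CAL PDZ domain construct (CerCALP). Schedule: 1 h incubation at room temperature before polarization reading. Medium: 25 mM sodium phosphate pH 7.4, 150 mM NaCl, TCEP, IgG, Thesit. Read-out: percent inhibition from loss of millipolarization. Measured by: FP readout, S and P plane fluorescence. Probe or stimulus: fluorescent TMR peptide probe.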
CAL PDZ FP-2: CAL PDZ (human) peptide binding inhibition. purified CAL PDZ, TMR-peptide fluorescence polarization, 1 h. inhibition, % at 24.9 µM. actives 0.92% (n = 300,000). AID 602252;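 active = mean inhibition of at least 30% with at least half of replicates also reaching 30%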;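 note: 0% = DMSO neutral control and 100% = excess unlabeled competitor peptide PRC23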
ERAP1 HTS inh: inhibitors of human ERAP1 aminopeptidase. recombinant ERAP1, Leu-AMC fluorescence, 60 min. Q9NZ08. AID 652197. actives 0.15% (n = 340,000). inhibition, % at 10.7 µM;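 active = mean replicate inhibition of at least 30%, or all replicates individually reaching that 30% level; inactive = mean below 30% and not every replicate reaching it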;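 note: 0% = neutral control wells and 100% = L-leucinethiol positive control wells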
SIRT5 inh: sirtuin-5 (human) deacylase inhibition. Purified SirT5, succinyl-peptide AMC, trypsin-coupled fluorescence. inhibition, % at 15 µM. actives 1.1% (n = 330,000). AID 652115; in the data active = inhibition above about 15%
Target sequence (Q9NXA8 whole entry, looked up): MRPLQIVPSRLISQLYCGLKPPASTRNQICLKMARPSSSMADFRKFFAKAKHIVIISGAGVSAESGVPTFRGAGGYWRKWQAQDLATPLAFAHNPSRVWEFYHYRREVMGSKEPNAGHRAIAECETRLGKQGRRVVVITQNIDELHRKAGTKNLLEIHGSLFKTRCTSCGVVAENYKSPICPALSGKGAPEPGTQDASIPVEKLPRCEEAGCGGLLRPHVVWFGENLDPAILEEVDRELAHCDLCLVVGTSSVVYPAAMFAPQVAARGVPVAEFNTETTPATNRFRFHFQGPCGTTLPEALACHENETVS
S100A4 inh HTS: S100A4-myosin IIA interaction inhibition. P26447. inhibition, % at 10.7 µM. actives 0.14% (n = 360,000). AID 652163. S100A4/TAMRA-MyoIIA peptide fluorescence polarization;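 active = mean inhibition of at least 70% across replicates, with every replicate also reaching that level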
Target sequence (P26447 whole entry, looked up): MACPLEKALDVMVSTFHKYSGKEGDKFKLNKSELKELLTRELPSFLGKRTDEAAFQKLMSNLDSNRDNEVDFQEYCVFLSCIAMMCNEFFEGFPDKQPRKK
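Material: S100A4 monomer protein / Buffer or medium: 50 mM HEPES pH 7.2, 10 mM CaCl2, 100 mM KCl / Times: 5 min incubation before reading / Benchmarks: neutral control DMSO, positive control TFP / Reagent: labelled myosin peptide probe, 5 nM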
Starred values were filed as active, the others as inactive; ? = inconclusive; / = no result shown; ! = a repeat was not active.

SMILES	DENV2 CPE	CAL PDZ FP-1	CAL PDZ FP-2	ERAP1 HTS inh	SIRT5 inh	S100A4 inh HTS
CC(C)NC(=O)N(C)C[C@@H]1Oc2c(NC(=O)CCCCCC(=O)Nc3ccccc3N)cccc2C(=O)N([C@H](C)CO)C[C@H]1C	9.4	/	/	-0.8	/	3.5
C=CCn1c(O)c(/C=C2\C=NN=C2c2ccccc2)sc1=S	2.0	-1.1	51.7*	/	17.6*	-2.6
CN(C)C(=O)c1ccc(-c2ccc([C@H]3[C@@H](CO)N4CCCCN(C(=O)C5CCCC5)C[C@H]34)cc2)cc1	5.0	/	/	-1.2	-1.1	6.8
O=C(CCN1CCCCC1)NCC[C@H]1CC[C@@H](NC(=O)C2CCC2)[C@@H](CO)O1	-3.3	/	/	-2.7	1.1	-3.0
Cc1cc(OCC(O)CNC(C)c2ccccc2)ccc1C(C)C (stereo unspecified)	39.2*	-3.8	/	-2.4	-0.1	-5.1
C[C@@H](NC(=O)C[C@H]1C[C@@H]2c3cc(NC(=O)CN(C)C)ccc3O[C@@H]2[C@H](CO)O1)c1ccccc1	-0.2	/	/	-0.2	-0.5	-3.6
CCCOc1ccc(C(=O)Nc2ccc(CN3CCOCC3)cc2)cc1	7.6	-1.6	-1.4	-1.0	8.7	0.1
Cc1ccccc1S(=O)(=O)N(C)C[C@@H]1OCc2cnnn2CCCC(=O)N([C@@H](C)CO)C[C@H]1C	-3.3	/	/	-4.5	-4.2	111.8*!
CC1(C)CC(NC(=O)COc2ccccc2Cl)CC(C)(C)N1	32.5*	-3.1	-2.1	-3.5	-3.7	-16.1
COc1ccc(C(=O)Nc2ccc(N3CCN(C(=O)c4cccs4)CC3)cc2)cc1Br	?	-1.4	-2.1	5.2	-2.8	-0.8
CC(=O)N(C)C[C@H]1Oc2ncc(C3=CCCC3)cc2C(=O)N([C@H](C)CO)C[C@H]1C	18.4	/	/	2.9	33.9*	-6.9
O=C(C1CC1)N1CC2(C1)[C@H](c1ccccc1)[C@H](CO)N2CC1CCCC1	?	/	/	4.6	1.7	1.7
COc1ccccc1-c1ccc2c(c1)O[C@@H](CN(C)C)[C@@H](C)CN([C@@H](C)CO)S2(=O)=O	10.0	/	/	-3.9	-4.4	-5.1
CC(C)NC(=O)N1CCCCN2[C@@H](CO)[C@H](c3ccc(Br)cc3)[C@@H]2C1	-6.8	/	/	1.5	0.8	27.1
O=C(NCC1CCCO1)c1ccc2c(=O)n(Cc3ccco3)c(SCC(=O)N3CCCC3)nc2c1 (stereo unspecified)	/	/	79.5*	/	/	/
CN(C(=O)c1ccc(Br)o1)C1CCS(=O)(=O)C1 (stereo unspecified)	-4.9	-1.3	/	-3.5	-0.2	-1.7
CC1(c2ccc3ccccc3c2)NC(=O)N(CC(=O)O)C1=O (stereo unspecified)	-2.3	-0.9	/	15.7	-6.1	-2.5
Cc1ccc(S(=O)(=O)NCC[C@@H]2CC[C@H](NC(=O)CCN3CCCCC3)[C@@H](CO)O2)cc1	10.0	/	/	-2.9	17.2*	8.4
COc1ccc(S(=O)(=O)N2CC[C@@H]3[C@H](CO)N(C)c4ccc(-c5ccc(F)cc5)cc4[C@@H]32)cc1	-21.3	/	/	0.2	4.6	-1.0
CN(CC(=O)Nc1ccc(F)cc1)C(=O)Cn1cnc2ccc([N+](=O)[O-])cc2c1=O	-3.5	0.0	2.5	3.0	23.9*	-3.8
O=C1CN(C(=O)CSc2nc(-c3ccc(Cl)cc3)cs2)c2ccccc2N1	-2.6	-2.1	-1.7	2.3	15.0*	0.7
CCCOc1cccc(C(=O)Nc2ccc(CN3CCOCC3)cc2)c1	25.3*	0.0	-2.8	-0.1	2.0	1.6
Cc1ccc(N2C(=O)CC(N(O)C3CC(=O)N(c4ccc(C)cc4)C3=O)C2=O)cc1 (stereo unspecified)	/	-2.1	59.3*	/	/	/
CCOc1ccc(C(C(=O)NCC2CCCO2)N(Cc2cccs2)C(=O)c2snc(C(N)=O)c2N)cc1 (stereo unspecified)	?	0.0	-2.1	-0.5	25.2*	1.9
COc1ccc(NS(=O)(=O)c2cccc(C(=O)O)c2)cc1S(=O)(=O)N1CCOCC1	12.5	-0.3	/	-0.5	-0.7	2.4
SMILES	DENV2 CPE	CAL PDZ FP-1	CAL PDZ FP-2	ERAP1 HTS inh	SIRT5 inh	S100A4 inh HTS
C[C@H](CO)N1C[C@H](C)[C@H](CN(C)C(=O)CCC(F)(F)F)OCCCC[C@H](C)Oc2ccc(NC(=O)NC3CCCCC3)cc2C1=O	5.7	/	/	0.7	3.2	2.7
CCCCC1=CC2=CC(=O)C(C)(OC(=O)CC)C(=O)C2=CN1CCc1c[nH]c2ccccc12 (stereo unspecified)	20.5*	1.2	-1.6	-7.5	1.3	-4.2
Cc1noc(C)c1S(=O)(=O)Nc1ccc2c(c1)C(=O)N([C@@H](C)CO)C[C@H](C)[C@@H](CN(C)C(=O)Nc1ccccc1)O2	21.3*	/	/	-6.7	4.5	5.4
O=S(=O)(N[C@@H]1CC[C@@H](CCn2cc(-c3ccccn3)nn2)O[C@H]1CO)c1cccc(Cl)c1	36.7*	/	/	-2.1	0.5	10.7
COc1ccc(S(=O)(=O)Nc2ccc3c(c2)C(=O)N([C@@H](C)CO)C[C@@H](C)[C@@H](CN(C)Cc2ccc(C(=O)O)cc2)OCCCC[C@H](C)O3)cc1	25.8*	/	/	-6.8	6.2	1.5
Fc1cccc(NC(=S)N2CCCC2)c1	2.4	-2.6	-2.3	-5.1	15.2*	0.5
COc1ccc(NC(=O)N(C)C[C@@H]2OCCCC[C@@H](C)Oc3ccc(NC(=O)c4ccccc4)cc3C(=O)N([C@H](C)CO)C[C@@H]2C)cc1	-3.3	/	/	-0.7	2.6	-2.4
O=C1C(=Cc2ccccn2)CCc2ccccc21	38.1*	/	/	-0.8	-1.9	-13.5
CN1CCCN(c2cc(-c3ccc4ccccc4c3)nc3ccnn23)CC1	3.9	/	/	7.5	-5.2	138.9*
CNC(=O)c1ccc(Nc2nc(-c3ccccc3)nc3ccccc23)cc1	14.0	-5.3	3.1	4.8	-0.4	6.8
CCCNC(=O)CC1Sc2ccccc2NC1=O (stereo unspecified)	/	0.0	/	/	/	/
Cc1cc(C)nc(N/N=C/C2=C(O)CC(c3ccccc3)CC2=O)n1 (stereo unspecified)	31.9*	/	/	/	-1.7	-0.2
C[C@H](CO)N1C[C@H](C)[C@H](CN(C)C(=O)NC2CCCCC2)Oc2cc(C#Cc3ccc(F)cc3)ccc2S1(=O)=O	2.9	/	/	2.1	13.7	14.1
C/C=C/c1ccc([C@H]2[C@H](CO)N(C(C)=O)[C@H]2CN(C)C(=O)c2ccccn2)cc1	-3.6	/	/	1.6	0.4	-4.9
O=C(COc1ccc(Cl)cc1)NN=C1CCCCCCC1	7.5	-2.3	-3.6	-3.1	-0.7	-2.7
COc1cc(C2C(C#N)=C(N)Oc3c2ccc2ccccc32)ccc1OCC(=O)Nc1ccc(C)cc1 (stereo unspecified)	-3.0	1.1	-1.7	4.2	20.0*	-1.4
